Source: ChEMBL document CHEMBL1821604, “Anticancer activity and cDNA microarray studies of a (RS)-1,2,3,5-tetrahydro-4,1-benzoxazepine-3-yl]-6-chloro-9H-purine, and an acyclic (RS)-O,N-acetalic 6-chloro-7H-purine” (Eur J Med Chem, 2011)

Key:
[1] = system: MCF-10A; test: Cytotoxicity against human MCF10A cells after 6 days by SRB colorimetric assay; format: cell-based; settings: 144 h
[2] = Therapeutic index, ratio of IC50 for human MCF10A cells to IC50 for human MCF7 cells; format: cell-based; settings: MCF10A cells (normal) versus MCF7 cells (cancer), read-out: Ratio IC50
In short: (§1)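 Each cell line grown in DMEM with 10% FBS, 37 °C, 5% CO₂. Cells seeded and allowed 24 h, then drug added in medium (≤0.1% v/v DMSO). Medium and drug renewed at day 3, cells kept 3 more days. Sulforhodamine-B read at 492 nm. IC₅₀ taken from semilog dose-response curves by linear interpolation, triplicate wells, at least twice. Index = IC₅₀ normal line / IC₅₀ cancer line.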

[3] = system: HT-29; test: Cytotoxicity against human HT-29 cells after 6 days by SRB colorimetric assay; format: functional, cell-based; settings: HT-29, 144 h
[4] = Cytotoxicity against rat IEC-6 cells after 6 days by SRB colorimetric assay; format: cell-based; settings: IEC-6, 144 h
[5] = Therapeutic index, ratio of IC50 for rat IEC-6 cells to IC50 for human HT-29 cells; format: cell-based; settings: IEC-6 cells (normal) versus HT-29 cells (cancer), read-out: Ratio IC50; in short: as §1
[6] = system: MCF7; test: Induction of apoptosis in human MCF7 cells at IC50 after 48 hrs using annexin V-FITC staining by flow cytometry; format: functional

Work on `O=c1[nH]cc(F)c(=O)[nH]1` [FLUOROURACIL] yielded an IC50 [1] of 0.73 µM, a selectivity ratio [2] of 0.17 and an IC50 [3] of 1.08 µM. For the same molecule, the IC50 [4] was 0.66 µM and the selectivity ratio [5] was 0.61.

Work on `CC(=O)O[C@H]1C(=O)[C@@]2(C)[C@H]([C@H](OC(=O)c3ccccc3)[C@]3(O)C[C@H](OC(=O)[C@H](O)[C@@H](NC(=O)c4ccccc4)c4ccccc4)C(C)=C1C3(C)C)[C@]1(OC(C)=O)CO[C@@H]1C[C@@H]2O` [PACLITAXEL] yielded an Activity [6] of 43%.
